Tests used:
[1] = test system: Rattus norvegicus; assay: Inhibition of mast cell degranulation was assessed in female albino rats at a dose of 47 umol/kg iv; type: functional
[2] = test system: Cavia porcellus; assay: Antibronchospatic activity determined by histamine stimulated bronchospasm inhibition in guinea pigs after(i.v.) administration; type: functional, Bronchiole
Procedure, shortened: (§1)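 Guinea pigs, Konzett–Rössler preparation. Bronchospasm was induced with histamine. Compound was given iv (1 mL/kg) 1 min before the agonist, dissolved in saline or saline with slight excess HCl or CH3SO3H (pH 3.5–4). Three doses were tested in duplicate, chosen to give 20–90% inhibition. ID75 was read graphically from log dose–response curves.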

[3] = test system: Rattus norvegicus; assay: Rat PCA Test(50% inhibition of spot areas)in the female albino rats after (ip) administration in 10% aqueous acacia gum; value ranges from 43-53; type: functional; conditions: read-out: ID50 (the source's name)
Procedure, shortened: (§2)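 Female albino rats (200–250 g) received intradermal ventral injections of rat anti-egg-albumin antiserum; donors were raised with egg albumin im plus H. pertussis ip, and serum was taken at 12 days. 24 h later, compound was given ip in 10% acacia gum (10 mL/kg), 10 rats/group. Challenge 30 min later was iv 0.3% egg albumin plus 1% Evans blue. Blued areas were measured 30 min after challenge.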

[4] = test system: Rattus norvegicus; assay: Rat PCA Test(50% inhibition of spot areas)in the female albino rats after oral administration in 10% aqueous acacia gum; type: functional; conditions: read-out: ID50 (the source's name)
Procedure, shortened: (§3)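 Female rats (200-250 g) were passively sensitized by ventral intradermal anti-egg-albumin antiserum. This was raised in rats by intramuscular 1% egg albumin plus ip H. pertussis vaccine, with serum taken at 12 days. After 24 h, groups of 10 were dosed orally with compound or vehicle (10 mL/kg). At 60 min, iv challenge used 0.3% egg albumin with 1% Evans blue. Blued areas were measured after 30 min.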

[5] = In vivo toxic effect was determined in mouse after intraperitoneal administration with 10% aqueous acacia gum; value ranges from 0.57-1.04; type: toxicity, organism-based; conditions: ip
Procedure, shortened: (§4)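 Female albino mice (20-30 g), 10 animals per dose, dosed intraperitoneally with compound in solution or suspension; compounds tested as salts unless noted. Mortality was recorded over 7 days.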

[6] = In vivo toxic effect was determined in mouse after oral administration with 10% aqueous acacia gum; value ranges from 0.99-1.61; type: toxicity, organism-based
Procedure, shortened: (§5)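 Female albino mice, 20-30 g. Compound given orally as solution or suspension in 10% aqueous acacia gum, 10 animals per dose. Deaths recorded over 7 days.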

[7] = test system: Rattus norvegicus; assay: Inhibition of mast cell degranulation was assessed in female albino rats at a dose of 22 umol/kg iv; type: functional
[8] = test system: Rattus norvegicus; assay: Rat PCA Test(50% inhibition of spot areas)in the female albino rats after (ip) administration in 10% aqueous acacia gum; value ranges from 23-40; type: functional; conditions: read-out: ID50 (the source's name); procedure, shortened: as §2
[9] = test system: Rattus norvegicus; assay: Rat PCA Test(50% inhibition of spot areas)in the female albino rats after oral administration in 10% aqueous acacia gum; value ranges from 88-129; type: functional; conditions: read-out: ID50 (the source's name); procedure, shortened: as §3
[10] = In vivo toxic effect was determined in mouse after intraperitoneal administration with 10% aqueous acacia gum; value ranges from 0.53-0.97; type: toxicity, organism-based; conditions: ip; procedure, shortened: as §4
[11] = In vivo toxic effect was determined in mouse after oral administration with 10% aqueous acacia gum; value ranges from 0.66-1.27; type: toxicity, organism-based
[12] = test system: Rattus norvegicus; assay: Rat PCA Test(50% inhibition of spot areas)in the female albino rats after (ip) administration in 10% aqueous acacia gum;Value ranges from(44-250); type: functional; conditions: read-out: ID50 (the source's name)
Procedure, shortened: (§6)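 Antiserum came from female rats given 1% egg albumin in 0.9% NaCl intramuscularly plus Haemophilus pertussis vaccine (2 × 10^10 organisms) intraperitoneally, and was collected 12 days later. Recipient rats (200-250 g) got it intradermally at a ventral site. After 24 h, groups of 10 received vehicle or compound ip. At 30 min they were challenged iv with 0.3% egg albumin plus 1% Evans blue. Blued skin areas were measured 30 min later.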

[13] = In vivo toxicity in mouse after oral administration with 10% aqueous acacia gum; type: organism-based; procedure, shortened: as §5
[14] = test system: Mus musculus; assay: In vivo toxic effect was determined in mouse after intraperitoneal administration with 10% aqueous acacia gum; NA means poorly absorbed; type: toxicity, organism-based; conditions: ip; procedure, shortened: as §4
[15] = test system: Rattus norvegicus; assay: Inhibition of mast cell degranulation was assessed in female albino rats at a dose of 43 umol/kg iv; type: functional
[16] = test system: Cavia porcellus; assay: Antibronchospatic activity was determined by inhibition of histamine stimulated bronchospasm in guinea pigs after (i.v.) administration; type: functional, Bronchiole; procedure, shortened: as §1
[17] = test system: Rattus norvegicus; assay: Rat PCA Test(50% inhibition of spot areas)in the female albino rats after (ip) administration in 10% aqueous acacia gum; value ranges from 41.2-87.3; type: functional; conditions: read-out: ID50 (the source's name); procedure, shortened: as §2
[18] = test system: Rattus norvegicus; assay: Rat PCA Test(50% inhibition of spot areas)in the female albino rats after (ip) administration in 10% aqueous acacia gum; value ranges from 96-124; type: functional; conditions: read-out: ID50 (the source's name); procedure, shortened: as §6
[19] = test system: Rattus norvegicus; assay: Inhibition of mast cell degranulation was assessed in female albino rats at a dose of 42 umol/kg iv; type: functional
[20] = test system: Rattus norvegicus; assay: Rat PCA Test(50% inhibition of spot areas)in the female albino rats after (ip) administration in 10% aqueous acacia gum; value ranges from 14-22; type: functional; conditions: read-out: ID50 (the source's name); procedure, shortened: as §2
[21] = In vivo toxic effect was determined in mouse after intraperitoneal administration with 10% aqueous acacia gum; value ranges from 0.50-0.84; type: toxicity, organism-based; conditions: ip; procedure, shortened: as §4
[22] = test system: Rattus norvegicus; assay: Rat PCA Test(50% inhibition of spot areas)in the female albino rats after (ip) administration in 10% aqueous acacia gum; value ranges from 213-612; type: functional; conditions: read-out: ID50 (the source's name); procedure, shortened: as §2
[23] = In vivo toxic effect was determined in mouse after intraperitoneal administration with 10% aqueous acacia gum; value ranges from 0.88-1.56; type: toxicity, organism-based; conditions: ip; procedure, shortened: as §4
[24] = test system: Rattus norvegicus; assay: Inhibition of mast cell degranulation was assessed in female albino rats at a dose of 23 umol/kg iv; type: functional
[25] = test system: Rattus norvegicus; assay: Rat PCA Test(50% inhibition of spot areas)in the female albino rats after oral administration in 10% aqueous acacia gum; value ranges from 8-11; type: functional; conditions: read-out: ID50 (the source's name); procedure, shortened: as §3
[26] = In vivo toxic effect was determined in mouse after intraperitoneal administration with 10% aqueous acacia gum; value ranges from 0.27-0.50; type: toxicity, organism-based; conditions: ip; procedure, shortened: as §4
[27] = In vivo toxic effect was determined in mouse after oral administration with 10% aqueous acacia gum; value ranges from 0.53-0.84; type: toxicity, organism-based
[28] = test system: Rattus norvegicus; assay: Inhibition of mast cell degranulation was assessed in female albino rats at a dose of 45 umol/kg iv administration; type: functional
[29] = test system: Rattus norvegicus; assay: Rat PCA Test(50% inhibition of spot areas)in the female albino rats after oral administration in 10% aqueous acacia gum;Value ranges from (2-34); type: functional; conditions: read-out: ID50 (the source's name); procedure, shortened: as §3
[30] = test system: Rattus norvegicus; assay: Rat PCA Test(50% inhibition of spot areas)in the female albino rats after oral administration in 10% aqueous acacia gum; Value ranges from (60-123); type: functional; conditions: read-out: ID50 (the source's name); procedure, shortened: as §3
[31] = In vivo toxic effect was determined in mouse after intraperitoneal administration with 10% aqueous acacia gum; value ranges from 0.67-1.21; type: toxicity, organism-based; conditions: ip; procedure, shortened: as §4

With `COc1ccc(NC(=O)CCN2CCN(c3ccccn3)CC2)cc1.Cl.Cl` the inhibition in vivo at 47 µmol/kg [1] was 19%, the ID75 [2] was 0.24 µM/kg and the ED50 [3] was 48 µmol/kg. The ED50 [4] was over 95 µmol/kg, the LD50 [5] was 710 µmol/kg and the LD50 [6] was 1160 µmol/kg.

`CCOC(=O)c1ccc(NC(=O)CCN2CCN(c3ccccn3)CC2)cc1.Cl.Cl` gave an inhibition in vivo at 22 µmol/kg [7] of 83%, an ID75 [2] of 0.17 µM/kg and an ED50 [8] of 30 µmol/kg. For the same molecule, the ED50 [9] was 107 µmol/kg, the LD50 [10] was 660 µmol/kg and the LD50 [11] was 920 µmol/kg.

In the case of `Cl.Cl.NC(=O)c1ccc(NC(=O)CCN2CCN(c3ccccn3)CC2)cc1`, the ID75 [2] is reported as 0.3 µM/kg, the ED50 [12] is reported as 124 µmol/kg and the ED50 [4] is reported as over 212 µmol/kg. For the same molecule, the LD50 [13] was over 6400 µmol/kg and the LD50 [14] was “Not Active”.

For `O=C([O-])c1cc(=O)c2c(OCC(O)COc3cccc4oc(C(=O)[O-])cc(=O)c34)cccc2o1.[Na+].[Na+]` [CROMOLYN SODIUM], the inhibition in vivo at 43 µmol/kg [15] was 83%, the ID75 [16] was over 21 µM/kg and the ED50 [17] was 60 µmol/kg. For the same molecule, the ED50 [4] was over 640 µmol/kg, the LD50 [13] was over 6410 µmol/kg and the LD50 [14] was “Not Active”.

With `CNC(=O)Nc1ccc(NC(=O)CCN2CCN(c3ccccn3)CC2)cc1.Cl.Cl` the inhibition in vivo at 43 µmol/kg [15] was 0%, the ID75 [2] was 0.29 µM/kg and the ED50 [18] was 109 µmol/kg. For the same molecule, the ED50 [4] was over 220 µmol/kg and the LD50 [13] was over 6500 µmol/kg.

For `Cc1cc(C)c(C)c(NC(=O)CCN2CCN(c3ccccn3)CC2)c1C.Cl.Cl`, the inhibition in vivo at 42 µmol/kg [19] was 2%, the ED50 [20] was 18 µmol/kg and the LD50 [21] was 570 µmol/kg.

Work on `C=CCOC(=O)CCN1CCN(c2ccccn2)CC1.Cl.Cl` yielded an ED50 [22] of 330 µmol/kg, an ED50 [4] of 11.5 µmol/kg and an LD50 [13] of over 8610 µmol/kg. The LD50 [23] was 1030 µmol/kg.

In the case of `O=c1[nH]c2ccccc2n1CCCN1CCN(C(c2ccccc2)c2ccccc2)CC1` [OXATOMIDE], the inhibition in vivo at 23 µmol/kg [24] is reported as 40%, the ID75 [2] is reported as 0.08 µM/kg and the ED50 [25] is reported as 9 µmol/kg. The LD50 [13] was over 7300 µmol/kg.

For `COc1cccc(N2CCN(CCC(=O)Nc3ccccc3N)CC2)n1.Cl.Cl`, the ID75 [2] was 108 µM/kg, the LD50 [26] was 370 µmol/kg and the LD50 [27] was 670 µmol/kg.

For `Cc1cccc(C)c1NC(=O)CCN1CCN(c2ccccn2)CC1`, the inhibition in vivo at 45 µmol/kg [28] was 27%, the ED50 [29] was 8 µmol/kg and the ED50 [30] was 86 µmol/kg. The LD50 [31] was 810 µmol/kg.

— ChEMBL document CHEMBL1123658, “1-(2-pyridinyl)piperazine derivatives with antianaphylactic, antibronchospastic, and mast cell stabilizing activities” (J Med Chem, 1987)
